ChEMBL document CHEMBL1133451, “Optimization of substituted N-3-benzylimidazoquinazolinone sulfonamides as potent and selective PDE5 inhibitors” (J Med Chem, 2000)
Values belong to the molecule of their own block, whether it stands above or below them.

Key:
[1] = molecular target: cGMP-specific 3',5'-cyclic phosphodiesterase (Homo sapiens, UniProt O76074); experiment: In vitro inhibitory concentration against human platelet Phosphodiesterase 5 was determined
[2] = In vitro selectivity ratio of Bovine Heart PDE1 to human platelet PDE5 was determined
Summary of the method: (§1)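 Scintillation proximity PDE assay at room temperature, read by scintillation counting. Substrates: [³H]cGMP for PDE5 (sonicated human platelet homogenate) and PDE1 (bovine heart, with 1 µM calmodulin and 4 mM calcium). PDE2 (rat kidney cytosol, Mono-Q purified) used [³H]cAMP plus 1 µM nonradioactive cGMP. PDE6 was stripped from bovine rod outer segments and trypsin-activated. Blank subtracted; activity as percent of vehicle; ratio = IC50 other/IC50 PDE5.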

[3] = In vitro selectivity ratio of PDE2 of Rat kidney to human platelet PDE5 was determined; summary of the method: as §1
[4] = In vitro selectivity ratio of PDE6 of Bovine retina to human platelet PDE5 was determined; summary of the method: as §1
[5] = test system: cGMP-specific 3',5'-cyclic phosphodiesterase (Oryctolagus cuniculus); experiment: Rabbit Corpus Cavernosum functional assay at 30 nM to determine the efficacy of PDE5 inhibition activity.
[6] = Selectivity ratio for Bovine retinal PDE6 and human platelet PDE5; summary of the method: as §1

Structure (SMILES): CCCOc1ccc(C(=O)N2CCN(CC)CC2)cc1-c1nc2cc3ncn(Cc4ccc(F)cc4)c3cc2c(=O)[nH]1
- IC50 [1]: 35 nM

Structure (SMILES): CCCOc1ccc(S(N)(=O)=O)cc1-c1nc2cc3ncn(Cc4ccc(F)cc4)c3cc2c(=O)[nH]1
- IC50 [1]: 3.2 nM

Structure (SMILES): CCCOc1ccc(S(=O)(=O)N2CCN(C)CC2)cc1-c1nc(O)c2cc3c(cc2n1)ncn3Cc1ccccc1
- IC50 ratio [2]: 3400
- IC50 ratio [3]: > 10000
- IC50 ratio [4]: 20
- Control relaxation [5]: 120%

Structure (SMILES): CCCOc1ccc(S(=O)(=O)N2CC[C@@H](N(C)C)C2)cc1-c1nc(O)c2cc3c(cc2n1)ncn3Cc1ccc(Cl)cc1
- IC50 [1]: 0.52 nM
- IC50 ratio [2]: > 10000
- IC50 ratio [3]: > 10000
- IC50 ratio [4]: 50

Structure (SMILES): CCCOc1ccc(S(N)(=O)=O)cc1-c1nc(O)c2cc3c(cc2n1)ncn3Cc1ccc(F)cc1
- IC50 ratio [2]: > 10000
- IC50 ratio [3]: > 10000
- IC50 ratio [4]: 20
- Control relaxation [5]: 100%

Structure (SMILES): CCCOc1ccc(C(=O)N2CC[C@@H](N(C)C)C2)cc1-c1nc2cc3ncn(Cc4ccc(F)cc4)c3cc2c(=O)[nH]1
- IC50 [1]: 40 nM

Structure (SMILES): CCCOc1ccc(C(N)=O)cc1-c1nc(O)c2cc3c(cc2n1)ncn3Cc1ccc(F)cc1
- IC50 ratio [2]: > 100000
- IC50 ratio [3]: > 100000
- IC50 ratio [4]: 60
- Control relaxation [5]: 140%

Structure (SMILES): CCCOc1ccc(S(=O)(=O)N2CC[C@H](N(C)C)C2)cc1-c1nc(O)c2cc3c(cc2n1)ncn3Cc1ccccc1
- IC50 [1]: 27 nM
- IC50 ratio [6]: 3

Structure (SMILES): CCCOc1ccc(S(=O)(=O)N2CCN(CC)CC2)cc1-c1nc(O)c2cc3c(cc2n1)ncn3Cc1cccc(OC)c1
- IC50 [1]: 1.1 nM
- IC50 ratio [2]: > 10000
- IC50 ratio [3]: 7000
- IC50 ratio [4]: 50
- Control relaxation [5]: 130%

Structure (SMILES): CCCOc1ccc(S(=O)(=O)N2CC[C@@H](N(C)C)C2)cc1-c1nc(O)c2cc3c(cc2n1)ncn3Cc1ccccc1
- IC50 [1]: 1.1 nM
- IC50 ratio [2]: > 10000
- IC50 ratio [3]: > 10000
- IC50 ratio [4]: 30
- Control relaxation [5]: 110%

Structure (SMILES): CCCOc1ccc(S(=O)(=O)N2CC[C@@H](N(C)C)C2)cc1-c1nc2cc3ncn(Cc4ccc(F)cc4)c3cc2c(=O)[nH]1
- IC50 [1]: 0.2 nM
- IC50 ratio [2]: > 10000
- IC50 ratio [3]: > 10000
- IC50 ratio [4]: 70
- Control relaxation [5]: 120%

Results, then the molecule that gave them:

- IC50 [1]: 1.4 nM
Structure (SMILES): CCCOc1ccc(S(=O)(=O)N2CCN(CC)CC2)cc1-c1nc2cc3ncn(Cc4cccc(F)c4)c3cc2c(=O)[nH]1

- IC50 ratio [2]: > 10000
- IC50 ratio [3]: > 10000
- IC50 ratio [4]: 80
- Control relaxation [5]: 100%
Structure (SMILES): CCCOc1ccc(S(=O)(=O)N2CCN(CC)CC2)cc1-c1nc(O)c2cc3c(cc2n1)ncn3Cc1cccc(F)c1

- IC50 [1]: 1.1 nM
- IC50 ratio [2]: > 10000
- IC50 ratio [3]: > 10000
- IC50 ratio [4]: 50
- Control relaxation [5]: 90%
Structure (SMILES): CCCOc1ccc(S(=O)(=O)N2CCN(CC)CC2)cc1-c1nc(O)c2cc3c(cc2n1)ncn3Cc1ccccc1

- IC50 [1]: 1.6 nM
Structure (SMILES): CCCOc1ccc(S(=O)(=O)N2CCN(CC)CC2)cc1-c1nc2cc3ncn(Cc4ccccc4Cl)c3cc2c(=O)[nH]1

- IC50 [1]: 0.62 nM
Structure (SMILES): CCCOc1ccc(S(=O)(=O)N2CCN(CC)CC2)cc1-c1nc2cc3ncn(Cc4ccccc4OC)c3cc2c(=O)[nH]1

- IC50 [1]: 1.7 nM
- IC50 ratio [2]: > 10000
- IC50 ratio [3]: > 10000
- IC50 ratio [4]: 80
- Control relaxation [5]: 100%
Structure (SMILES): CCCOc1ccc(S(=O)(=O)N2CCN(CC)CC2)cc1-c1nc(O)c2cc3c(cc2n1)ncn3Cc1ccc(F)cc1

- IC50 [1]: 3.3 nM
Structure (SMILES): CCCOc1ccc(S(=O)(=O)N2CCN(C)CC2)cc1-c1nc2cc3ncn(Cc4ccc(F)cc4)c3cc2c(=O)[nH]1

- IC50 ratio [2]: > 10000
- IC50 ratio [3]: > 10000
- IC50 ratio [4]: 40
- Control relaxation [5]: 90%
Structure (SMILES): CCCOc1ccc(S(=O)(=O)N2CCN(CC)CC2)cc1-c1nc(O)c2cc3c(cc2n1)ncn3Cc1ccccc1Cl
